In assay [1] the test system is β-catenin in HCT 116 cells. As to the kind of experiment: β-Catenin levels. It counts as cell-based, human. As to conditions: HCT 116, 100 μmol/L. An outline of the steps: (§1)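 Cells were lysed in ice-cold membrane lysis buffer (Triton X-100, MgCl2, KCl, DTT, HEPES, NaF, protease inhibitors) or in nuclear lysis buffer (HEPES, NaCl, EDTA, 25% glycerol). Nuclear lysates were kept at 4° C with vortexing every 5 min for 1 h, then centrifuged. Protein was measured by Lowry, separated by 12% SDS-PAGE and moved to nitrocellulose. Blots were blocked in 5% BSA/0.05% Tween 20, probed with primary antibody overnight at 4° C and HRP secondary for 1 h, and read by ECL.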

For assay [2], the system named is HT-29, SW480, and HCT 116 colon tumor cell lines. As to the kind of experiment: Growth assay. The assay is classed as cell-based. To be noted: Homo sapiens, 72 h, read-out: growth inhibition IC50. An outline of the steps: (§2)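 Colon tumor cells were kept in RPMI-1640 with 5% FBS and 4 mmol/L glutamine at 37° C, 5% CO2. They were plated at 5,000 per well, left to adhere overnight, and exposed for 72 h to a 2-log range of test compound. Viability was measured as ATP content by CellTiter-Glo, relative to vehicle.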

In another assay the target is purified ovine COX-1 (Ovis aries, UniProt P05979). Description: COX-1 colorimetric activity assay. The assay is classed as biochemical.
Sequence of purified ovine COX-1 (P05979 25-600): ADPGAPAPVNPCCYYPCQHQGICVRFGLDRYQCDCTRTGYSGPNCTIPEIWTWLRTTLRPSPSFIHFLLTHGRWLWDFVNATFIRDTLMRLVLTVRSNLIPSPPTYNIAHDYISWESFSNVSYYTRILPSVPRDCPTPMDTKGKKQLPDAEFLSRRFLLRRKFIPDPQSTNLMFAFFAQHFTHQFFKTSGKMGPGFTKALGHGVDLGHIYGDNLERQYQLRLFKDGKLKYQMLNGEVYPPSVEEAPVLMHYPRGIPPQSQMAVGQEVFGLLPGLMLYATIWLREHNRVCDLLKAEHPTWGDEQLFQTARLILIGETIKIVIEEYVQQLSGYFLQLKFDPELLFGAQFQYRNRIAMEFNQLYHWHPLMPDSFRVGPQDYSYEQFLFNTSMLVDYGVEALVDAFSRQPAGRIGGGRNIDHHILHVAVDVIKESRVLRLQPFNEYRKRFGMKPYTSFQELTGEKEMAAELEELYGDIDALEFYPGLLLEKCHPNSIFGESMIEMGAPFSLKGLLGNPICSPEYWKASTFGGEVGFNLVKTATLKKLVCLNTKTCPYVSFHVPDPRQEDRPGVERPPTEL
The target of a further assay is purified ovine COX-2 (Ovis aries, UniProt P79208). As to the kind of experiment: COX-2 colorimetric activity assay. It counts as biochemical.
Assay [3] concerns LPS-stimulated U937 promonocytic cells. As to the kind of experiment: PGE2 production assay. The assay is classed as cell-based, human. An outline of the steps: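 U937 promonocytic cells were differentiated with 10 nmol/L PMA for 48 h, washed, and plated at 1.0 × 10^6 cells per well to adhere overnight. They were stimulated with 10 μg/mL LPS and treated with test compound for 24 h. PGE2 in supernatants was measured by HTRF competitive FRET between a PGE2–d2 conjugate and an anti-PGE2 antibody.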

Assay [4] has as its system HCT 116 colon tumor cells. Description: Proliferation assay. To be noted: Homo sapiens, HCT-116, 24 h, read-out: inhibition of cell proliferation. It counts as cell-based. An outline of the steps: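 HCT 116 cells were seeded at 1.5 × 10^6 per 10-cm dish overnight, then serum-starved for 24 h. Test compound or vehicle (0.1% DMSO) was added in RPMI-1640 with 5% serum for 4 h, followed by 16 μmol/L EdU (final) for a further 18 h. EdU incorporation was read with Click-iT Alexa Fluor 488 by flow cytometry, ≥5,000 events, in triplicate.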

Assay [5] concerns HCT 116 colon tumor cells. Description: Apoptosis assay. The assay is classed as cell-based, human. To be noted: 24 hours, vehicle 3%. An outline of the steps: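 HCT 116 cells were seeded at 1 × 10^6 per 10-cm dish and grown 48 h, then treated with test compound or vehicle for 24 h. Floating and attached cells were pooled, fixed in 10% neutral buffered formalin on ice for 15 min, and stained for DNA strand breaks by APO-BrdU TUNEL with AlexaFluor-488. TUNEL-positive cells were counted by flow cytometry, ≥5,000 events, in triplicate.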

The subject of assay [6] is total cGMP hydrolysis in HT-29 whole-cell lysates. As to the kind of experiment: cGMP PDE activity in tumor cell lysate. It counts as biochemical, human. As to conditions: read-out: total cGMP hydrolysis IC50; HT-29 whole-cell lysate. In a few lines:
(§3)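 HT-29 cells were lysed in PDE activity buffer (20 mmol/L Tris-acetate, 5 mmol/L Mg acetate, 1 mmol/L EGTA, 1.0% Triton X-100, 50 mmol/L NaF, protease inhibitors, pH 7.4). Lysate protein was titrated to the mid portion of the activity curve.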

In assay [7] the test system is total cAMP hydrolysis in HT-29 whole-cell lysates. Description: cAMP PDE activity in tumor cell lysate. The assay is classed as biochemical, human. To be noted: read-out: total cAMP hydrolysis IC50; HT-29 whole-cell lysate. In a few lines:
as §3

The next assay deals with PDE1A (Homo sapiens, UniProt P54750). As to the kind of experiment: Recombinant PDE isozyme assay. It counts as biochemical. An outline of the steps:
(§4)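 Purified recombinant human PDE isozymes were assayed by IMAP fluorescence polarization, in which binding of hydrolysed nucleotide to immobilised metal complexes raises polarization.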

The next assay deals with PDE1B (Homo sapiens, UniProt Q01064). As to the kind of experiment: Recombinant PDE isozyme assay. The assay is classed as biochemical. In a few lines:
as §4

The next assay concerns the target PDE1C (Homo sapiens, UniProt Q14123). Description: Recombinant PDE isozyme assay. It counts as biochemical. In a few lines:
as §4

The next assay concerns the target PDE2A (Homo sapiens, UniProt O00408). As to the kind of experiment: Recombinant PDE isozyme assay. The assay is classed as biochemical.
Another assay has as its target PDE3A (Homo sapiens, UniProt Q14432). As to the kind of experiment: Recombinant PDE isozyme assay. It counts as biochemical. In a few lines:
as §4

The target of a further assay is PDE3B (Homo sapiens, UniProt Q13370). As to the kind of experiment: Recombinant PDE isozyme assay. It counts as biochemical. An outline of the steps:
as §4

The next assay deals with PDE4B (Homo sapiens, UniProt Q07343). Description: Recombinant PDE isozyme assay. It counts as biochemical. An outline of the steps: as §4
For assay [8], the target named is PDE5A (purified recombinant PDE5) (Homo sapiens, UniProt O76074). Description: Recombinant PDE isozyme assay. The assay is classed as biochemical. In a few lines:
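IMAP fluorescence polarization assay run on recombinant enzyme per kit instructions. Substrates: TAMRA-cGMP or fluorescein-cAMP, each at 50 nmol/L final. Hydrolysed cyclic nucleotide binds immobilized metal coordination complexes, raising polarization.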

In the next assay the target is PDE6C (Homo sapiens, UniProt P51160). Description: Recombinant PDE isozyme assay. The assay is classed as biochemical. In a few lines: as §4
The target of the next assay is PDE7A (Homo sapiens, UniProt Q13946). As to the kind of experiment: Recombinant PDE isozyme assay. It counts as biochemical. An outline of the steps:
as §4

A further assay deals with PDE8A (Homo sapiens, UniProt O60658). Description: Recombinant PDE isozyme assay. The assay is classed as biochemical. An outline of the steps:
as §4

For a further assay, the target named is PDE9A (Homo sapiens, UniProt O76083). Description: Recombinant PDE isozyme assay. It counts as biochemical. In a few lines:
as §4

The target in a further assay is PDE11A (Homo sapiens, UniProt Q9HCR9). Description: Recombinant PDE isozyme assay. It counts as biochemical. In a few lines:
as §4

Assay [9] deals with HCT 116 colon tumor cells. As to the kind of experiment: Growth assay. The assay is classed as cell-based. To be noted: Homo sapiens, HCT-116, read-out: growth inhibition IC50. In a few lines: as §2
The next assay relates to HT-29 colon tumor cells. As to the kind of experiment: Growth assay. It counts as cell-based. As to conditions: Homo sapiens, HT-29, read-out: growth inhibition IC50. In a few lines: as §2
The test system of assay [10] is normal fetal human colonocytes (FHC). As to the kind of experiment: Growth assay. The assay is classed as cell-based.
Assay [11] has as its system intracellular cGMP in HEK293 cells. Description: Intracellular cGMP levels. It counts as cell-based, human. To be noted: HEK293, 50 μmol/L SNP plus 1, 3, or 10 μmol/L compound.
For assay [12], the system named is PKG (VASP phosphorylation) in HT-29 cells. As to the kind of experiment: PKG activation. It counts as cell-based, human. To be noted: HT-29, 5 μmol/L; remained elevated for 5 hours.
Assay [13] has as its system nuclear β-catenin in HT-29 cells. Description: Nuclear β-catenin levels. The assay is classed as cell-based, human. An outline of the steps:
as §1

The test system of another assay is survivin in HT-29 cells. Description: Survivin expression. The assay is classed as cell-based, human. To be noted: 10 μmol/L, slightly longer duration than β-catenin decrease. In a few lines:
as §1

The subject of assay [14] is cleaved caspase-3 in HT-29 cells. As to the kind of experiment: Caspase-3 cleavage. The assay is classed as cell-based, human. To be noted: HT-29, 10 μmol/L. In a few lines:
as §1

For assay [15], the system named is β-catenin–mediated Tcf transcriptional activity in HCT 116 cells. Description: TOP/FOP-flash Tcf luciferase reporter assay. It counts as cell-based, human. To be noted: HCT 116, 24 hours. An outline of the steps: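 HCT 116 cells in 24-well plates were cotransfected with 0.1 μg TOP-flash (wild-type Tcf sites) or FOP-flash (mutated sites, nonspecific control) plus 0.1 μg β-galactosidase vector. After 24 h treatment with test compound, luciferase activity was measured and normalised to β-galactosidase activity.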
(In a reporter assay the amount or activity of a reporter protein is the signal.)

A further assay has as its system tumor cell growth. To be noted: cited from earlier work.
For another assay, the system named is PDE5. To be noted: cited from earlier work.

pIC50: −log10 of the molar value. Read-outs that look alike come from different tables or passages of the source.

Sequence of PDE1C (Q14123 whole entry): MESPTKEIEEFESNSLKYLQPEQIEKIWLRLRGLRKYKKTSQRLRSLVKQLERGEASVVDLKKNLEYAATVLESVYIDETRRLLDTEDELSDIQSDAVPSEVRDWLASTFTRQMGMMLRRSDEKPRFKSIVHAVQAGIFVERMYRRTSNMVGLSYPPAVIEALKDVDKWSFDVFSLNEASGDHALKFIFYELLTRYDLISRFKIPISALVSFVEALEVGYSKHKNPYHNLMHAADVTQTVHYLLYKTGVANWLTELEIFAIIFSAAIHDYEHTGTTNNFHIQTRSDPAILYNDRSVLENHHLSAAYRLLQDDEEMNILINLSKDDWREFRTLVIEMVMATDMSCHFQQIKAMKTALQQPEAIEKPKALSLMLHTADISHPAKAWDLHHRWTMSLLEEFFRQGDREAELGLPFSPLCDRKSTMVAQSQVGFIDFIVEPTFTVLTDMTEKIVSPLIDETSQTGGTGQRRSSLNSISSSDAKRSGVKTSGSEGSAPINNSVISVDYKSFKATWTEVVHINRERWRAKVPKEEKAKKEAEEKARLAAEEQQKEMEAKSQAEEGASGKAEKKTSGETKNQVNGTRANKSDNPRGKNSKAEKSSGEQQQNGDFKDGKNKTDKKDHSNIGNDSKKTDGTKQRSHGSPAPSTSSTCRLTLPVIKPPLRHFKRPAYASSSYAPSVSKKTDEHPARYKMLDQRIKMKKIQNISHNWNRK
Sequence of PDE2A (O00408 whole entry): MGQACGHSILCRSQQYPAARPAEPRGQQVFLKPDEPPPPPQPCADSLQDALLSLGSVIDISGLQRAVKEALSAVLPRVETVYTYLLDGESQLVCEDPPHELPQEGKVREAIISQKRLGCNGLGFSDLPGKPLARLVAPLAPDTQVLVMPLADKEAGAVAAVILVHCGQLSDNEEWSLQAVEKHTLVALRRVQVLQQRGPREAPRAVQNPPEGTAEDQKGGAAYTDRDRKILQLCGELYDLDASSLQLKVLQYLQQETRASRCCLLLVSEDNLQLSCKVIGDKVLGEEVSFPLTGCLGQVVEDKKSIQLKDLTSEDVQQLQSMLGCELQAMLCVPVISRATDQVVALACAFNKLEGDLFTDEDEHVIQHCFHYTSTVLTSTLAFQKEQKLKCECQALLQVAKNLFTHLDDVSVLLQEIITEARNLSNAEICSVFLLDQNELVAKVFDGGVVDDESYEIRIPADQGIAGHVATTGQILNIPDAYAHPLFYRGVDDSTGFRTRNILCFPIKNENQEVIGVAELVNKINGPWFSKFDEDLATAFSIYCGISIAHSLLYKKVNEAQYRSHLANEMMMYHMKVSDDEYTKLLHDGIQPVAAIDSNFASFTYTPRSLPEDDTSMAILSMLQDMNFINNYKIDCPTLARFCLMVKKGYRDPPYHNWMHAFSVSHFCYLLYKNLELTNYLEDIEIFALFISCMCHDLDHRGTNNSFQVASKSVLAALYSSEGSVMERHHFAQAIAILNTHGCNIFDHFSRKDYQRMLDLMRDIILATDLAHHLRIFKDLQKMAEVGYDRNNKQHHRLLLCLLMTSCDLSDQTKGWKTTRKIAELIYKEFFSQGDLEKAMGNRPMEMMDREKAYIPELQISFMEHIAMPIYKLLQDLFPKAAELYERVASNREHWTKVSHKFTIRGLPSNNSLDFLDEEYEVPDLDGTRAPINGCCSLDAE
Sequence of PDE3A (Q14432 whole entry): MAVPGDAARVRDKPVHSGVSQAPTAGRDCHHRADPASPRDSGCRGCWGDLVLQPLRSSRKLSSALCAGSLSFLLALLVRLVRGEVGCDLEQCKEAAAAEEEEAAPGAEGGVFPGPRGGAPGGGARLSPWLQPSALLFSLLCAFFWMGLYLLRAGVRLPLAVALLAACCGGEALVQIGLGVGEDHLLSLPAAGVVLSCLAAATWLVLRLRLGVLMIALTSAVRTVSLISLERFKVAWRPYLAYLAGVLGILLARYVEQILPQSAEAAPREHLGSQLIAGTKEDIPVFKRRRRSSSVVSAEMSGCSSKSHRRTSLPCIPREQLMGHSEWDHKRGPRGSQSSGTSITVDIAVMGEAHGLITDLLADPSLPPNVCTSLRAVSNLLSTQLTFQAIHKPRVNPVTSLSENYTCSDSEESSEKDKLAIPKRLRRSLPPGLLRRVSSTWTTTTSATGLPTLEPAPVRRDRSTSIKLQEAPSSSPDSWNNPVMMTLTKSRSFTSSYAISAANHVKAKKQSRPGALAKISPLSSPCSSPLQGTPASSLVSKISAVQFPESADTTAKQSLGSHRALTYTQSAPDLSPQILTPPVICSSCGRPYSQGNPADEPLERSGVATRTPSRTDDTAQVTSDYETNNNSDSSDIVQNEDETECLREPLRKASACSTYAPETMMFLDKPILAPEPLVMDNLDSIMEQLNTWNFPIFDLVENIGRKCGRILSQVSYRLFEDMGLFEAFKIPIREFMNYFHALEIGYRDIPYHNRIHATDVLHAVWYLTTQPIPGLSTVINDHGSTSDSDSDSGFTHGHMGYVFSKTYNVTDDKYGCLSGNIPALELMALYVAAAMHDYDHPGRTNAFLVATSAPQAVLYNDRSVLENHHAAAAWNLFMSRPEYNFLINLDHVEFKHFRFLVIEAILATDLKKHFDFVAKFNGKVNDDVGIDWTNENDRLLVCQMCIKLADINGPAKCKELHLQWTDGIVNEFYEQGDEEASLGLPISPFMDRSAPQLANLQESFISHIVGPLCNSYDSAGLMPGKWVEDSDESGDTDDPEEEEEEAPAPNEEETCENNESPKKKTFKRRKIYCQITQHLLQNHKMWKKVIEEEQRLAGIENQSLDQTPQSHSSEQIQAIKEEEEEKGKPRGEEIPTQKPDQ
Sequence of PDE1A (P54750 whole entry): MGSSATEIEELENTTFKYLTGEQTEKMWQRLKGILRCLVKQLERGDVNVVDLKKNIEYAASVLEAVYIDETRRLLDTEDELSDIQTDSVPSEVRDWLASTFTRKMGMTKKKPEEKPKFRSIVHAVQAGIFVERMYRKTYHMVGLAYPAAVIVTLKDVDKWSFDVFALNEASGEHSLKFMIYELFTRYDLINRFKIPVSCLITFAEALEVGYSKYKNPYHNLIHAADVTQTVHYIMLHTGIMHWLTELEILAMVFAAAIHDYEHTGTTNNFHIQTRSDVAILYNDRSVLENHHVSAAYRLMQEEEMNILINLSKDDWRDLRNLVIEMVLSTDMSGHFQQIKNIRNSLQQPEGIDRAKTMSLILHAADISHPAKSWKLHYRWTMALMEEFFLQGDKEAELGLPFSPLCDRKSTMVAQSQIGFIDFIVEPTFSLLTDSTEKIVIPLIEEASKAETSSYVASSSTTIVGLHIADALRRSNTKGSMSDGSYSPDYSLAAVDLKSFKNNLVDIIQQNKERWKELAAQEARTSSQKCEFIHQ
Sequence of PDE3B (Q13370 whole entry): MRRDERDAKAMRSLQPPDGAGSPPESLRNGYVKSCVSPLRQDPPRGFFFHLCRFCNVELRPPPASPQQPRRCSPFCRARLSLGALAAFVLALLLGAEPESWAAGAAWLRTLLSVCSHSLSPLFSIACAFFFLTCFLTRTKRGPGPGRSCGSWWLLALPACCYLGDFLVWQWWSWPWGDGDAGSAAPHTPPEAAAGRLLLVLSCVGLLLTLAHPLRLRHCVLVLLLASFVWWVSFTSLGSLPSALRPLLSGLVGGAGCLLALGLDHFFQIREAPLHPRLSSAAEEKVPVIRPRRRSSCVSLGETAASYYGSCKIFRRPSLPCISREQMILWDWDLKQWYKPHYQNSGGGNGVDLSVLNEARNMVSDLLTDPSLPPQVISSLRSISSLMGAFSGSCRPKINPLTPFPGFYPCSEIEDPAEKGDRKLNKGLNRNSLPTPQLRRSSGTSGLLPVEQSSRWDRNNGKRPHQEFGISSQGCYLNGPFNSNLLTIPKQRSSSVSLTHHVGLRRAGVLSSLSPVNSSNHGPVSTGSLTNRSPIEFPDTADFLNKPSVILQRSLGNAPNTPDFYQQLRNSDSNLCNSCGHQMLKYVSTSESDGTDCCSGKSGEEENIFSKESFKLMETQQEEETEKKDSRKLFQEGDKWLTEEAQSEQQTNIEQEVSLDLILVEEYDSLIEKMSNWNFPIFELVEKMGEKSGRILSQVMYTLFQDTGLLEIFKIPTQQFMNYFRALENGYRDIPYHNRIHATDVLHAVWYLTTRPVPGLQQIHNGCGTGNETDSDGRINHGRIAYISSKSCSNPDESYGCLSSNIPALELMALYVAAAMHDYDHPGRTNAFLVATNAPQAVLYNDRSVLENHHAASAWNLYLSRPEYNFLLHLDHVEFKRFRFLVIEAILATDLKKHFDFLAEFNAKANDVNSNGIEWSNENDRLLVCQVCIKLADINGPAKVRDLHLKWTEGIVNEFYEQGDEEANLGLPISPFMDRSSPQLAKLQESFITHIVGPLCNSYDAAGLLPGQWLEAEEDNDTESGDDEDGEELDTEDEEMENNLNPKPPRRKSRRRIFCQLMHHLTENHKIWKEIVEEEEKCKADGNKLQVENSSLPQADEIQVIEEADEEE

Turning to `Nc1nc2c(nc(Br)n2[C@@H]2O[C@@H]3COP(=O)(O)O[C@H]3[C@H]2O)c(=O)[nH]1` [8-bromo-cGMP], the “effect on β-catenin levels” value in [1] was “suppress β-catenin levels”.
By pIC50 is commonly meant the IC50 on a negative log10 scale, so that one unit is a factor of ten. In the case of `CC1=C(CCNCc2ccccc2)c2cc(F)ccc2/C1=C\c1ccc([S+](C)[O-])cc1` (stereo not drawn) [SBA, (Z)-N-benzyl-2-(5-fluoro-2-methyl-1-(4-(methylsulfinyl)benzylidene)-1H-inden-3-yl)ethanamine], the pIC50 in assay [2] is 5.30 to 5.52; against purified ovine COX-1, under 3.70; at purified ovine COX-2, under 3.70; in assay [6] it was 5.10; in assay [7], under 3.70; on PDE1A, under 4.00. In addition, the pIC50 on PDE1A (read-out: cAMP IC50, PDE 1A, cAMP substrate) was under 4.00; on PDE1B it was under 4.00; on PDE1B (read-out: cAMP IC50, PDE 1B, cAMP substrate), under 4.00; on PDE1C, under 4.00; on PDE1C (read-out: cAMP IC50, PDE 1C, cAMP substrate) it was under 4.00; on PDE2A it was under 4.00. Also, the negative-log IC50 (pIC50) is under 4.00 at PDE2A (read-out: cAMP IC50, PDE 2A, cAMP substrate); under 4.00 at PDE3A; under 4.00 on PDE3A (read-out: cAMP IC50, PDE 3A, cAMP substrate); under 4.00 at PDE3B; under 4.00 on PDE3B (read-out: cAMP IC50, PDE 3B, cAMP substrate); 4.12 at PDE4B. The pIC50 in assay [8] was 5.05; at PDE6C it was under 4.00; on PDE7A, under 4.00; on PDE8A it was under 4.00; on PDE9A, under 4.00; at PDE11A it was under 4.00. Moreover, the pIC50 was under 4.00 on PDE11A (read-out: cAMP IC50, PDE 11A, cAMP substrate); 5.30 in [9]; 5.30 in the assay with HT-29 colon tumor cells; 4.48 in assay [10] (Homo sapiens, read-out: growth inhibition IC50). In assay [3] (LPS 10 μg/mL, 24 hours treatment), the “suppression of PGE2 production” value is listed as “ineffective”. In addition, the inhibition at 50 µM in assay [4] worked out at 86%. The “apoptotic (TUNEL-positive) cells” value in [5] (50 μmol/L) is 75%. The “fold higher IC50 in FHC than in colon tumor cell lines” value in assay [10] (FHC vs HT-29 and HCT 116) is on record as over 6 fold. Further, in assay [11], the “effect on intracellular cGMP (luminescence)” value was “rapid and sustained increase in luminescence”. In addition, the “time to increased phospho-VASP levels” value in [12] is at most 1 h. The “time to reduced nuclear levels of β-catenin” value in [13] is at most 1 h. Also, the expression of survivin result with survivin in HT-29 cells is listed as “decreased”. The “levels of cleaved caspase-3” value in assay [14] is “increased”. The “β-catenin–mediated Tcf transcriptional activity” value in assay [15] is reported as “significant decrease”.
In the case of `CCCc1nn(C)c2c(=O)[nH]c(-c3cc(S(=O)(=O)N4CCN(C)CC4)ccc3OCC)nc12` [sildenafil], the “tumor cell growth inhibitory activity” value in the assay on tumor cell growth is “completely inactive”.
For `CSc1ccc(/C=C2/C(C)=C(CC(=O)O)c3cc(F)ccc32)cc1` [sulindac sulfide, Sulindac sulfide, reference compound], the pIC50 in assay [2] is 3.92 to 4.05; at purified ovine COX-1 (read-out: COX-1 inhibition IC50, purified ovine COX-1), 5.70; in [3] (Homo sapiens, U-937, 24 h, read-out: suppression of PGE2 production IC50), 6.15; in assay [6], 4.31; in [7], 3.88. Further, in assay [5] (100 μmol/L), the “apoptotic (TUNEL-positive) cells” value is 12%.
Take `CN1CC(=O)N2[C@H](c3ccc4c(c3)OCO4)c3[nH]c4ccccc4c3C[C@@H]2C1=O` [tadalafil]: the “concentrations required to inhibit tumor cell growth” value in the assay on tumor cell growth is on record as “micromolar levels”. Further, in the assay on PDE5, the “concentrations required to inhibit PDE5 in cell-free assays” value is on record as “nanomolar levels”.
